Legend:
[1] = Partition coefficient (logP); assay type: physicochemical; conditions: octanol/water
[2] = species on record: Oryctolagus cuniculus; assay: pA2 value was determined by the compound's ability to antagonize the AII-induced contraction of rabbit aorta rings.; assay type: functional; conditions: read-out: pA2 (converted)
How it was run: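 Thoracic aorta rings (3 mm) from New Zealand white rabbits were held in 37 °C physiological salt solution aerated with 95% O2/5% CO2, and isometric tension was recorded. A cumulative AII curve (10^-10 to 10^-7 M) was run, the tissue washed, and the compound added in DMSO for 30 min before the AII curve was repeated. Responses were expressed as % of control maximum, with EC50s from four-parameter logistic fits.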

[3] = biological target: T1, Type-1 angiotensin II receptor B (Rattus norvegicus, UniProt P29089); assay: Concentration required to inhibit binding of radioligand [125I]AII to angiotensin II receptor, type 1 in rat adrenal glomerulosa tissue
T1 sequence (P29089 whole entry): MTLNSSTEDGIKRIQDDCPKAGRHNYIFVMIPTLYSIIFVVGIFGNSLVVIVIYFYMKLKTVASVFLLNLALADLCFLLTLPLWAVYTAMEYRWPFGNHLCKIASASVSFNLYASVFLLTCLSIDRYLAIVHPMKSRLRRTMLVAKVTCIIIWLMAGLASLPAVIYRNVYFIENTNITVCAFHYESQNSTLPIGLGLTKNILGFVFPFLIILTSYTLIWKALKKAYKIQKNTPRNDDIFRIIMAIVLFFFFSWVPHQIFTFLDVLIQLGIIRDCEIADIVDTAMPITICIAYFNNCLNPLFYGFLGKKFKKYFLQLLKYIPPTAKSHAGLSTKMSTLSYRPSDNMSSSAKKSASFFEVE
How it was run: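 Buffer was 50 mM Tris, 120 mM NaCl, 5 mM MgCl2, 1 mM DTT and 0.05% BSA, with 8–15 μg protein. Antagonists were tested at 10 nM–100 μM, and nonspecific binding was defined with 0.1 μM [Sar1,Ile8]AII. Bound ligand was filtered and gamma-counted in triplicate. IC50 was taken from the linear portion of the displacement curve.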

SMILES | logP [1] | IC50 [3] [nM] | Kb [2] [nM]
CCCCc1nc(Cl)c(CO)n1Cc1ccc(C2=C(c3nnn[nH]3)CCC2)cc1 | 3.78 | 3500 | 355
CCCCc1nc(Cl)c(C(=O)O)n1Cc1ccc(-c2ccccc2-c2nn[nH]n2)cc1 [CARBOXYLIC ACID METABOLITE] | 4.92 |  | 0.234
CCCCc1nc(Cl)c(CO)n1Cc1ccc(-c2ccccc2-c2nnn[nH]2)cc1 [LOSARTAN] | 4.45 |  | 3.8

More lines, main results first:

logP [1] | IC50 [3] [nM] | SMILES | Kb [2] [nM]
4.34 |  | CCCCc1nc(Cl)c(CO)n1Cc1ccc(C2=C(c3nnn[nH]3)CCCC2)cc1 | 129
5.37 | 390 | CCCCc1nc(Cl)c(C(=O)O)n1Cc1ccc(C2=C(c3nn[nH]n3)CCCCC2)cc1 | 12
4.9 | 2800 | CCCCc1nc(Cl)c(CO)n1Cc1ccc(C2=C(c3nn[nH]n3)CCCCC2)cc1 | 468
4.81 | 400 | CCCCc1nc(Cl)c(C(=O)O)n1Cc1ccc(C2=C(c3nn[nH]n3)CCCC2)cc1 | 4.07
4.25 | 310 | CCCCc1nc(Cl)c(C(=O)O)n1Cc1ccc(C2=C(c3nnn[nH]3)CCC2)cc1 | 14.5
